What was measured:
[1] = Concentration in rat plasma 24 hours after single 5 mg/kg oral cassette gavage dose; assay type: ADME, organism-based; set-up: dose 5 mg/kg, route oral; conditions: read-out: C24
Stromelysin-1 = Stromelysin-1 (Homo sapiens, UniProt P08254); test: In vitro inhibition of recombinant human matrix metalloprotease-3 (MMP-3)
Collagenase 3 = Collagenase 3 (Homo sapiens, UniProt P45452)
[2] = Cmax in rat plasma after single 5 mg/kg oral cassette gavage dose; assay type: ADME, organism-based; set-up: dose 5 mg/kg, route oral
How it was run: (§1)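 Cassette of 5–7 compounds given together as one oral gavage, 5 mg/kg per compound, methyl cellulose suspension, 3 fasted male Wistar rats (80-90 days old). Heparinized plasma taken by jugular cannula predose to 48 h. LC-MS/MS with LLOQ 10 ng/mL. Noncompartmental analysis of individual rats: Cmax/tmax as observed, t1/2 = 0.693/λz, trapezoidal AUC(0-tldc) extrapolated to infinity.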

[3] = Pharmacokinetic parameters in rats following a single 5 mg/kg oral cassette gavage dose; assay type: ADME, organism-based; set-up: dose 5 mg/kg, route oral; conditions: rat, in vivo, read-out: AUC 0-infinity; how it was run: as §1
[4] = AUC in rats following a single 5 mg/kg oral cassette gavage dose; assay type: ADME, organism-based; set-up: dose 5 mg/kg, route oral; conditions: rat, plasma, read-out: AUC 0-tldc; how it was run: as §1
Interstitial collagenase = biological target: T1, Interstitial collagenase (Homo sapiens, UniProt P03956); test: In vitro inhibition of human recombinant matrix metalloprotease-1 (MMP-1)
T1 sequence (P03956 whole entry): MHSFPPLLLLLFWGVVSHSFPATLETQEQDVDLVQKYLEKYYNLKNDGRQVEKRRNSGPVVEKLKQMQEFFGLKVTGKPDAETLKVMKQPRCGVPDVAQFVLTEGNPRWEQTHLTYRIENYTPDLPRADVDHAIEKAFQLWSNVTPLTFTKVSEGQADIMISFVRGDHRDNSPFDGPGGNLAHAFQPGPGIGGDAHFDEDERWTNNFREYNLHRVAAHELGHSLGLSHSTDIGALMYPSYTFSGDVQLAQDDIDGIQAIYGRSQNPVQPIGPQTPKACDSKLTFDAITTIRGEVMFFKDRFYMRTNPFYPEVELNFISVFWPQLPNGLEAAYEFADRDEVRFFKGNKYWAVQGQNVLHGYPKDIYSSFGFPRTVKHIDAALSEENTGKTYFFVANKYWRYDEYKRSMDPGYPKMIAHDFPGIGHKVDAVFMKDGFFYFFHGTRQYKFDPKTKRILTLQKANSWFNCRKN

[5] = biological target: Matrix metalloproteinase-9 (Homo sapiens, UniProt P14780); test: In vitro inhibition of matrix metalloprotease-9 (MMP-9)
[6] = Time to maximal concentration (tmax) in rats following a single 5 mg/kg oral cassette gavage dose; assay type: ADME, organism-based; set-up: dose 5 mg/kg, route oral; conditions: rat, in vivo; how it was run: as §1
[7] = Half life (t1/2) in rats following a single 5 mg/kg oral cassette gavage dose; assay type: ADME, organism-based; set-up: dose 5 mg/kg, route oral; conditions: rat, in vivo; how it was run: as §1
Matrilysin = biological target: T2, Matrilysin (Homo sapiens, UniProt P09237); test: In vitro inhibition of matrix metalloprotease-7 (MMP-7)
T2 sequence (P09237 whole entry): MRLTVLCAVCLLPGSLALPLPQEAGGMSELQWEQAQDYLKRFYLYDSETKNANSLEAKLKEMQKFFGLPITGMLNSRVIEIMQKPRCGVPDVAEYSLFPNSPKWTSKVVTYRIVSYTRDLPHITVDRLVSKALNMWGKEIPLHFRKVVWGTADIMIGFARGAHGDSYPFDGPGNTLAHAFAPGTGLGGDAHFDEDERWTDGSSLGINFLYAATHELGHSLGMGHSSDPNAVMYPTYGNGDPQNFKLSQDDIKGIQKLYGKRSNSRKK

[8] = biological target: 72 kDa type IV collagenase (Homo sapiens, UniProt P08253); test: In vitro inhibition of matrix metalloprotease-2 (MMP-2)
Chain of 72 kDa type IV collagenase (P08253 whole entry): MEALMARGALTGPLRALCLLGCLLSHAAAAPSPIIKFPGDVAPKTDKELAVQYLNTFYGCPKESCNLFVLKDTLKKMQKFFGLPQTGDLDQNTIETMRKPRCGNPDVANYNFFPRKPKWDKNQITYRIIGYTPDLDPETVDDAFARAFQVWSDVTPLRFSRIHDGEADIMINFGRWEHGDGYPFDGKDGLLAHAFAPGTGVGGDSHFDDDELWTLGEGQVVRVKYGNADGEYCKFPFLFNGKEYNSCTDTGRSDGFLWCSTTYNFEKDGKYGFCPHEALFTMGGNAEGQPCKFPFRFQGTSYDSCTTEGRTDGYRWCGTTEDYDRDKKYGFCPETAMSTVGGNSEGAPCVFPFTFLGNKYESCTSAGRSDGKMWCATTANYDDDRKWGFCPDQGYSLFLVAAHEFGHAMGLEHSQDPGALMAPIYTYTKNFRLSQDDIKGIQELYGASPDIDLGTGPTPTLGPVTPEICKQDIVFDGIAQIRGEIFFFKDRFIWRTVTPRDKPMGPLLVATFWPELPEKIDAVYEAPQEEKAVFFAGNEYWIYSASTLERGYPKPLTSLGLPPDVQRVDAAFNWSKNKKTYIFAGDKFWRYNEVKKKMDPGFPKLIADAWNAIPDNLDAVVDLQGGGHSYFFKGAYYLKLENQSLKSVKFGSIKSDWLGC

Chain of Matrix metalloproteinase-9 (P14780 whole entry): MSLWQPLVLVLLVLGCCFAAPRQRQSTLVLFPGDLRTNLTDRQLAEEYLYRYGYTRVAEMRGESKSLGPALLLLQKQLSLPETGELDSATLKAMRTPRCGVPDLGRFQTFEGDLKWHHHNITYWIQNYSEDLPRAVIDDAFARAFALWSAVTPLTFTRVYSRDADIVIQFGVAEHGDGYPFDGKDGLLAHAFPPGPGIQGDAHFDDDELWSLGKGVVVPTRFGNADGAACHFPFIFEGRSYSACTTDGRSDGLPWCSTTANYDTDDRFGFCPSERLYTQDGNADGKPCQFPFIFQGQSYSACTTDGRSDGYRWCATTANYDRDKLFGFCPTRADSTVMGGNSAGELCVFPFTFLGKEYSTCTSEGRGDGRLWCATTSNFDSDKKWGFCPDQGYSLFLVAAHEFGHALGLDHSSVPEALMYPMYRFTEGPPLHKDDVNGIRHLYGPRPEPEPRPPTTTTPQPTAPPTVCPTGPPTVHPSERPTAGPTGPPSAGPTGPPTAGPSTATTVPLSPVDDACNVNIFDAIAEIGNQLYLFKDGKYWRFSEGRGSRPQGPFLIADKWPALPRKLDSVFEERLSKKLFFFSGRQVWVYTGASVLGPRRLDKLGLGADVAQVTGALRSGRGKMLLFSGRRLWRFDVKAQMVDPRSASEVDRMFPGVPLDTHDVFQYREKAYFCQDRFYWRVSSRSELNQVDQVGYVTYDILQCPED
Chain of Stromelysin-1 (P08254 whole entry): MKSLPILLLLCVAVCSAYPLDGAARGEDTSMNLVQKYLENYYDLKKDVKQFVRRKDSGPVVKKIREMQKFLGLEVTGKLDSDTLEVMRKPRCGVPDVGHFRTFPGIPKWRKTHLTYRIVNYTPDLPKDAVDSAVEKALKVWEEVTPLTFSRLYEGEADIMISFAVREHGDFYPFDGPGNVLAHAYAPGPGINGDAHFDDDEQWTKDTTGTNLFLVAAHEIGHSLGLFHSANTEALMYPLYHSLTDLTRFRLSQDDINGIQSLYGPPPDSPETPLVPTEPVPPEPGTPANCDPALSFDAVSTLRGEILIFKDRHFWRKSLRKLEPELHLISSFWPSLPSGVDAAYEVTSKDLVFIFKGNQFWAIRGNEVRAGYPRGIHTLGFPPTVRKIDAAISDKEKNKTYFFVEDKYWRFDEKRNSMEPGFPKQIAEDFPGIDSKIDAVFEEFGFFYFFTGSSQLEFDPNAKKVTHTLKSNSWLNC

Row | SMILES | concentration at 24 h [1] [ng/mL] | IC50 (Stromelysin-1) [µM] | IC50 (Collagenase 3) [µM] | Cmax [2] [ng/mL] | AUC [3] [µg·h/mL] | AUC [4] [µg·h/mL] | IC50 (Interstitial collagenase) [µM] | IC50 [5] [µM] | Tmax [6] [h] | half-life [7] [h] | IC50 (Matrilysin) [µM] | IC50 [8] [µM]
1 | CC(C)[C@H](NS(=O)(=O)c1ccc(-c2ccc(Cl)cc2)cc1)C(=O)O | 4020 | 0.009 | 0.048 | 8860 | 427 | 170 | 6.5 | 16 | 0.5 | 34.1 | 7.5 | 0.011
2 | O=C(O)CNS(=O)(=O)c1ccc(-c2ccc(Br)cc2)cc1 | 5670 | 0.01 | 0.026 | 9960 | 316 | 276 | 50 | 6.7 | 8 | 15.6 | 77 | 0.004
3 | CC(C)C[C@H](NS(=O)(=O)c1ccc(-c2ccc(Br)cc2)cc1)C(=O)O | 12400 | 0.007 | 0.005 | 30700 | 1210 | 578 | 7 | 4.9 | 2.33 | 41.8 | 3.1 | 0.009
4 | CC(C)[C@H](NS(=O)(=O)c1ccc(-c2ccc(Br)cc2F)cc1)C(=O)O | 21300 | 0.016 | 0.007 | 28500 | 4040 | 1360 | 3.6 | 4.9 | 1.88 | 117 | 2.1 | 0.005

Reference: ChEMBL document CHEMBL1133013, “Structure-activity relationships and pharmacokinetic analysis for a series of potent, systemically available biphenylsulfonamide matrix metalloproteinase inhibitors” (J Med Chem, 2000)
